From ChEMBL document CHEMBL2331121, “Design, synthesis, and pharmacological characterization of N- and O-substituted 5,6,7,8-tetrahydro-4H-isoxazolo[4,5-d]azepin-3-ol analogues: novel 5-HT(2A)/5-HT(2C) receptor agonists with pro-cognitive properties” (J Med Chem, 2013)
Activity calls are given as the source filed them. No cut-off for these calls is given here.

Tests used:
[1] = target: T1, 5-hydroxytryptamine receptor 2C (Homo sapiens, UniProt P28335); experiment: Agonist activity at human 5HT2C receptor expressed in HEK293 cells assessed as induction of intracellular calcium release measured for 90 secs by fluorescence assay; type: functional, cell-based
T1 sequence (P28335 whole entry): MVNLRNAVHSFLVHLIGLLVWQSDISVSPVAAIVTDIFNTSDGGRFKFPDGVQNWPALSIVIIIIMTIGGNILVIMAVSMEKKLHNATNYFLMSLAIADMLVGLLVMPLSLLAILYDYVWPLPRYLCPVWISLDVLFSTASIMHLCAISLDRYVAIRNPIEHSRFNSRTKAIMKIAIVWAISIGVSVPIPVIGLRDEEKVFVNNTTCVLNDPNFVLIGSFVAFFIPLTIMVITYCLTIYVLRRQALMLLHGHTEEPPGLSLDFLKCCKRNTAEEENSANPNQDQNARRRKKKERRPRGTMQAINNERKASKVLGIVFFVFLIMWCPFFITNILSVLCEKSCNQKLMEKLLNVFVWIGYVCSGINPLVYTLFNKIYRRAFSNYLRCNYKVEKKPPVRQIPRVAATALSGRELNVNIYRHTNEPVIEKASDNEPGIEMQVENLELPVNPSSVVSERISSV

[2] = target: T2, 5-hydroxytryptamine receptor 2A (Homo sapiens, UniProt P28223); experiment: biochemical; type: cell-based, tsA201
T2 sequence (P28223 whole entry): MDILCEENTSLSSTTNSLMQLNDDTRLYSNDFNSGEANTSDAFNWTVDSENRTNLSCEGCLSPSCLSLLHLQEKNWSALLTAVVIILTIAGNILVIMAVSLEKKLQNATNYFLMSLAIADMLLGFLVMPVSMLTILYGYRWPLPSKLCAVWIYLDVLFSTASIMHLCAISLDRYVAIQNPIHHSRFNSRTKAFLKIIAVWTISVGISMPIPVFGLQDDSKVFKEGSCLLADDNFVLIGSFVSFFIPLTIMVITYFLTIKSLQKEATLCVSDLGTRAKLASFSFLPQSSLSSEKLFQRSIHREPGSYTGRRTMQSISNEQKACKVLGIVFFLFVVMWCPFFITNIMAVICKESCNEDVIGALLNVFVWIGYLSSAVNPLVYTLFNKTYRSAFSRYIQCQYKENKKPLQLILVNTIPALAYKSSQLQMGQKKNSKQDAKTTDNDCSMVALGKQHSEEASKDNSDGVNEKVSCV

[3] = target: T3, 5-hydroxytryptamine receptor 2C (Homo sapiens) (UniProt P28335); experiment: Agonist activity at human 5HT2C receptor expressed in HEK293 cells assessed as induction of intracellular calcium release by fluorescence assay relative to 5HT; type: functional, cell-based
T3 sequence (whole entry): T1 sequence (P28335 whole entry)
Summary of the method: (§1)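 Stable polyclonal 5-HT2A or 5-HT2C HEK293 cells seeded on poly-D-lysine plates (6 × 10⁴ cells/well). Next day loaded with Fluo-4/AM for 1 h at 37 °C in HBSS/20 mM HEPES/1 mM CaCl₂/1 mM MgCl₂/2.5 mM probenecid, pH 7.4. Fluorescence (485 ex/525 em) recorded before and up to 90 s after agonist. Response relative to 5-HT on the same plate. Duplicate, at least three times.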

[4] = target: T2, 5-hydroxytryptamine receptor 2A; experiment: Agonist activity at human 5HT2A receptor expressed in HEK293 cells assessed as induction of intracellular calcium release up to 1000 uM measured up to 90 secs by fluorescence assay; type: functional, cell-based; summary of the method: as §1
[5] = target: T1, 5-hydroxytryptamine receptor 2C; experiment: Displacement of [3H]mesulergine from human 5HT2C receptor expressed in tsA201 cell membranes after 1 hr by scintillation counting analysis
[6] = target: T4, 5-hydroxytryptamine receptor 2C (Rattus norvegicus) (UniProt P08909); experiment: Displacement of [125I]-N-(p-I-Bn)-THAZ from 5HT2C in rat cerebral cortex membrane up to 50 uM after 1 hr by scintillation counting analysis; type: cell membranes
T4 sequence (whole entry): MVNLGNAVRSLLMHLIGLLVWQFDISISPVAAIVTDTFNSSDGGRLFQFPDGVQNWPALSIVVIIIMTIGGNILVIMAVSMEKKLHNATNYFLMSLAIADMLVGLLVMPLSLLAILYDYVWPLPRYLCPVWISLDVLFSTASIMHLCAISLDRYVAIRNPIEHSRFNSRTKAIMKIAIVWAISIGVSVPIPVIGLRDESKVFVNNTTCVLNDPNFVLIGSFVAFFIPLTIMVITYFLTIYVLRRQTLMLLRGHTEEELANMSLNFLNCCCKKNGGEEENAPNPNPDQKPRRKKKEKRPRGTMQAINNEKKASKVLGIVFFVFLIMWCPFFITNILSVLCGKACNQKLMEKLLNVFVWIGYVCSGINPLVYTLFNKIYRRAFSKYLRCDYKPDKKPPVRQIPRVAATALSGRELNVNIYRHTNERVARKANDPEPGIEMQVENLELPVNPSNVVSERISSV

[7] = target: T3, 5-hydroxytryptamine receptor 2C (Homo sapiens); experiment: Agonist activity at human 5HT2C receptor expressed in HEK293 cells assessed as induction of intracellular calcium release at 1 mM measured for 90 secs by fluorescence assay; type: functional, cell-based
Summary of the method: (§2)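 Stable polyclonal h5-HT2A or h5-HT2C HEK293 cells plated on poly-D-lysine wells, loaded next day with Fluo-4/AM for 1 h at 37 °C. Buffer was HBSS with 20 mM HEPES, 1 mM CaCl₂, 1 mM MgCl₂, 2.5 mM probenecid, pH 7.4. Fluorescence read at 485/525 nm before and up to 90 s after agonist addition. Responses normalised to 5-HT on the same plate. Duplicate, 4−10 experiments.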

[8] = target: T2, 5-hydroxytryptamine receptor 2A; experiment: Antagonist activity at human 5HT2A receptor expressed in HEK293 cells assessed as inhibition of 5HT-induced intracellular calcium release at 1 mM measured for 90 secs by fluorescence assay; type: functional, cell-based
Summary of the method: (§3)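 Fluo-4/Ca²⁺ read-out in stable h5-HT2A or h5-HT2C HEK293 cells (HBSS/HEPES/probenecid buffer, pH 7.4). Antagonist was added after the dye-loading wash, then cells were challenged with an EC₇₅−EC₈₅ concentration of 5-HT. Emission at 525 nm was monitored up to 90 s after agonist addition. Duplicate, repeated in independent experiments.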

[9] = target: T2, 5-hydroxytryptamine receptor 2A; experiment: Agonist activity at human 5HT2A receptor expressed in HEK293 cells assessed as induction of intracellular calcium release at 1 mM measured for 90 secs by fluorescence assay; type: functional, cell-based; summary of the method: as §2
[10] = target: T3, 5-hydroxytryptamine receptor 2C (Homo sapiens); experiment: Antagonist activity at human 5HT2C receptor expressed in HEK293 cells assessed as inhibition of 5HT-induced intracellular calcium release at 1 mM measured for 90 secs by fluorescence assay; type: functional, cell-based; summary of the method: as §3
[11] = target: T2, 5-hydroxytryptamine receptor 2A; experiment: Agonist activity at human 5HT2A receptor expressed in HEK293 cells assessed as induction of intracellular calcium release measured for 90 secs by fluorescence assay; type: functional, cell-based
[12] = target: T1, 5-hydroxytryptamine receptor 2C; experiment: Agonist activity at human 5HT2C receptor expressed in HEK293 cells assessed as accumulation of IP1 incubated for 1 hr at 37 degC followed by 15 mins at RT by TR-FRET assay; type: functional, cell-based
[13] = target: T2, 5-hydroxytryptamine receptor 2A; experiment: Agonist activity at human 5HT2A receptor expressed in HEK293 cells assessed as accumulation of IP1 incubated for 1 hr at 37 degC followed by 15 mins at RT by TR-FRET assay relative to 5HT; type: functional, cell-based
Summary of the method: (§4)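 Polyclonal HEK293 lines stably expressing human 5-HT2A (variant 1) or 5-HT2C (INI isoform), detached and suspended at 1 × 10⁷ cells/mL in HBSS with 20 mM HEPES, 1 mM CaCl₂, 1 mM MgCl₂, pH 7.4. Ligands in buffer with 40 mM LiCl. Incubated 1 h at 37 °C, then 15 min RT. IP1 read by HTRF 665/615 ratio. Triplicate, at least four times.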

[14] = target: T2, 5-hydroxytryptamine receptor 2A; experiment: Agonist activity at human 5HT2A receptor expressed in HEK293 cells assessed as induction of intracellular calcium release by fluorescence assay relative to 5HT; type: functional, cell-based; summary of the method: as §1
[15] = target: T2, 5-hydroxytryptamine receptor 2A; experiment: Agonist activity at human 5HT2A receptor expressed in HEK293 cells assessed as accumulation of IP1 incubated for 1 hr at 37 degC followed by 15 mins at RT by TR-FRET assay; type: functional, cell-based
[16] = target: T3, 5-hydroxytryptamine receptor 2C (Homo sapiens); experiment: Agonist activity at human 5HT2C receptor expressed in HEK293 cells assessed as accumulation of IP1 incubated for 1 hr at 37 degC followed by 15 mins at RT by TR-FRET assay relative to 5HT; type: functional, cell-based; summary of the method: as §4
[17] = target: T4, 5-hydroxytryptamine receptor 2C (Rattus norvegicus); experiment: Displacement of [125I]-N-(p-I-Bn)-THAZ from 5HT2C in rat cerebral cortex membrane at 300 uM after 1 hr by scintillation counting analysis; type: cell membranes
[18] = target: T4, 5-hydroxytryptamine receptor 2C (Rattus norvegicus); experiment: Displacement of [125I]-N-(p-I-Bn)-THAZ from 5HT2C receptor in rat hippocampal membrane after 1 hr by scintillation counting analysis; type: cell membranes; settings: Hippocampus
[19] = target: T4, 5-hydroxytryptamine receptor 2C (Rattus norvegicus); experiment: Displacement of [125I]-N-(p-I-Bn)-THAZ from 5HT2C receptor in rat midbrain membrane after 1 hr by scintillation counting analysis; type: cell membranes
[20] = target: T4, 5-hydroxytryptamine receptor 2C (Rattus norvegicus); experiment: Displacement of [125I]-N-(p-I-Bn)-THAZ from 5HT2C receptor in rat cerebellum membrane after 1 hr by scintillation counting analysis; type: cell membranes

SMILES | Ki ([2]; read-out: Ki) [µM] | Ki [5] [µM] | Activity [7] | Activity [8] | EC50 ([1]; hek293, read-out: EC50) [µM] | EC50 ([1]; read-out: pEC50 (converted)) [µM] | Activity [9] | Activity [10] | EC50 ([11]; hek293, read-out: EC50) [µM] | EC50 ([11]; read-out: pEC50 (converted)) [µM] | other results
COc1noc2c1CCNCC2 | 300 | 300 | – | – | – | – | – | – | – | – | EC50 ([1]; read-out: EC50): 12 µM; Emax [3]: 80%; Activity [4]: Active
Cc1cc2c(cc1Cl)N(C(=O)Nc1ccc(Oc3cccnc3C)nc1)CC2 | – | – | – | – | – | – | – | – | – | – | Activity [6]: inactive
CCn1oc2c(c1=O)CNCC2 | – | – | inactive | inactive | > 1000 | > 1000 | inactive | inactive | > 1000 | > 1000 | –
Clc1cncc(N2CCNCC2)n1 [MK-212] | 21 | 3.4 | – | – | – | – | – | – | – | – | EC50 [12]: 0.16 µM; Emax [13]: 101%; EC50 ([1]; read-out: EC50): 0.028 µM; Emax [14]: 97%; Emax [3]: 93%; EC50 [15]: 1.2 µM; Emax [16]: 93%; EC50 ([11]; read-out: EC50): 0.42 µM
O=c1c2c(on1Cc1ccccc1)CCNC2 | – | – | inactive | inactive | > 1000 | > 1000 | inactive | inactive | > 1000 | > 1000 | –
CN1CCc2on(C)c(=O)c2CC1 | > 300 | > 300 | inactive | inactive | > 1000 | > 1000 | inactive | inactive | > 1000 | > 1000 | Ki ([2]; read-out: pKi (converted)): > 316 µM
O=c1c2c(on1Cc1ccccc1I)CCNCC2 | – | 7.2 | – | – | – | – | – | – | – | – | –
CC(=O)OCC[N+](C)(C)C | – | – | – | – | – | – | – | – | – | – | Activity [17]: inactive
CCOc1noc2c1CCN(C)CC2 | > 300 | > 300 | inactive | inactive | > 1000 | > 1000 | inactive | inactive | > 1000 | > 1000 | Ki ([2]; read-out: pKi (converted)): > 316 µM
N[C@@H](CCC(=O)O)C(=O)O | – | – | – | – | – | – | – | – | – | – | Activity [17]: inactive
O=C1Nc2cc(Cl)c(Cl)cc2N2CCNCC12 (stereo unspecified) | – | – | – | – | – | – | – | – | – | – | EC50 ([1]; read-out: EC50): 0.0073 µM; Emax [14]: 110%; Emax [3]: 95%; EC50 ([11]; read-out: EC50): 0.012 µM
CN1CCN2c3ccccc3Cc3ccccc3C2C1 (stereo unspecified) | – | – | – | – | – | – | – | – | – | – | Activity [6]: inactive; Activity [18]: inactive; Activity [19]: inactive; Activity [20]: inactive
CCn1oc2c(c1=O)CCN(C)CC2 | > 300 | > 300 | inactive | inactive | > 1000 | > 1000 | inactive | inactive | > 1000 | > 1000 | Ki ([2]; read-out: pKi (converted)): > 316 µM
